pIC50: −log10 of the molar value. Each block holds one compound with its values, some of them ahead of it. The source made the active and inactive calls. The rule behind the calls is not given here.
Legend:
Mus musculus [1] = assay: Evaluated in vivo for their ability to decrease plasma glucose levels in diabetic C57BL/KsJ db/db mouse at a dose 100 mg/kg/day; *p indicates <0.05; assay type: functional
Procedure, shortened: (§1)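 Mice dosed orally once daily for 4 days; plasma glucose and insulin measured and expressed as percent change versus a vehicle-treated group (mean ± SE, 4-6 mice/group). NS is generally less than -15% change. Significance is versus vehicle-treated mice.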

Mus musculus [2] = assay: Evaluated for their ability to decrease plasma insulin levels in mouse at a dose 100 mg/kg/day; **p indicates <0.01; assay type: functional; procedure, shortened: as §1
Mus musculus [3] = assay: Evaluated in vivo for their ability to decrease plasma glucose levels in diabetic C57BL/KsJ ob/ob mouse at a dose 100 mg/kg/day; **p indicates <0.01; assay type: functional
Procedure, shortened: (§2)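 Diabetic db/db or ob/ob mice dosed orally once daily for 4 days. Plasma glucose and insulin reported as percent change from a vehicle-treated group. 4-6 mice per group. Significance set at p < 0.05 or p < 0.01 versus vehicle; NS means generally less than -15% change.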

[4] = target: T1, Tyrosine-protein phosphatase non-receptor type 1 (Rattus norvegicus) (UniProt P20417); assay: Inhibition of Protein-tyrosine phosphatase 1B activity in rat hepatic membrane at a concentration of 50 uM using pNPP as the substrate; assay type: cell membranes; conditions: Liver
T1 sequence (whole entry): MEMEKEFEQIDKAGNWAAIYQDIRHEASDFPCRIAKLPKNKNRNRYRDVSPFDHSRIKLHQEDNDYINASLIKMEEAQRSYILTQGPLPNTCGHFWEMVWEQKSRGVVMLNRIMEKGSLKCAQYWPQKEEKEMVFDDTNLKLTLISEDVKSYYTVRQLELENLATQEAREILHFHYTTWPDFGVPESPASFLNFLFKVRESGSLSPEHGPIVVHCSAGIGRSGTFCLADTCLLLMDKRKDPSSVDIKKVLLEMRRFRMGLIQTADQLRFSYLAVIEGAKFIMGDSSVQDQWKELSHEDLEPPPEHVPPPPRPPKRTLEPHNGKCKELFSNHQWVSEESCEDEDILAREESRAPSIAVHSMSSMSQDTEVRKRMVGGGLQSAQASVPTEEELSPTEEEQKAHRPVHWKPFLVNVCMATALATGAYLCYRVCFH
Procedure, shortened: (§3)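 Liver membranes from male Sprague-Dawley rats (100-150 g), about 30 µg protein per well. Preincubated 10 min at 37 °C with compound in 1.25% DMSO in 50 mM HEPES pH 7.4. Then 6.33 mM pNPP for 30 min at 37 °C, stopped with NaOH. p-Nitrophenol read at 410 nm. Run in triplicate. Reported as percent of untreated control.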

[5] = target: T2, Tyrosine-protein phosphatase non-receptor type 1 (Rattus norvegicus, UniProt P20417); assay: Inhibition of PTPase activity using recombinant Protein-tyrosine phosphatase 1B as the enzyme and IR-triphosphopeptide as substrate
T2 sequence (P20417 whole entry): T1 sequence (whole entry)

[6] = target: T1, Tyrosine-protein phosphatase non-receptor type 1 (Rattus norvegicus); assay: Inhibition of PTPase (PTP1B) activity in rat hepatic membrane at 50 uM concentration, using pNPP as the substrate; assay type: cell membranes; conditions: Liver; procedure, shortened: as §3
[7] = target: T2, Tyrosine-protein phosphatase non-receptor type 1; assay: Inhibition of PTPase activity using recombinant r-PTP1B as the enzyme and IR-triphosphopeptide as substrate
Procedure, shortened: (§4)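 Rat recombinant PTP1B in 33 mM TRIS-HCl, 2 mM EDTA, 50 mM β-mercaptoethanol, pH 7.4 (about 1000-2000 nmol/min/mg). Preincubated 10 min at 37 °C with or without compound in HEPES buffer pH 7.4. Released phosphate read by malachite green-ammonium molybdate at 650 nm against a phosphate standard. Quadruplicates. IC50 by four-parameter logistic fit.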

Mus musculus [8] = assay: Evaluated in vivo for their ability to decrease plasma glucose levels in diabetic C57BL/KsJ db/db mouse at a dose 100 mg/kg/day.([…]); assay type: functional; procedure, shortened: as §2
[9] = target: T1, Tyrosine-protein phosphatase non-receptor type 1 (Rattus norvegicus); assay: Inhibition of PTPase activity in rat hepatic membrane at a concentration of 250 uM using pNPP as the substrate; assay type: cell membranes; conditions: Liver; procedure, shortened: as §3
Mus musculus [10] = assay: Evaluated in vivo for their ability to decrease plasma glucose levels in diabetic C57BL/KsJ db/db mouse at a dose 100 mg/kg/day.; assay type: functional; procedure, shortened: as §2
Mus musculus [11] = assay: Evaluated for their ability to decrease plasma insulin levels in mouse at a dose 100 mg/kg/day.([…]); assay type: functional; procedure, shortened: as §2
Mus musculus [12] = assay: Evaluated in vivo for their ability to decrease plasma glucose levels in diabetic C57BL/KsJ ob/ob mouse at a dose 100 mg/kg/day.([…]); assay type: functional; procedure, shortened: as §2
[13] = target: T1, Tyrosine-protein phosphatase non-receptor type 1 (Rattus norvegicus); assay: IC50 for PTPase activity, recombinant r-PTP1B as the enzyme .
[14] = target: T3, Tyrosine-protein phosphatase non-receptor type 1 (Mus musculus) (UniProt P35821); assay: In vivo ability to decrease plasma glucose levels in diabetic C57BL/KsJ ob/ob mouse at a dose 100 mg/kg/day; assay type: functional, organism-based; procedure, shortened: as §2
T3 sequence (whole entry): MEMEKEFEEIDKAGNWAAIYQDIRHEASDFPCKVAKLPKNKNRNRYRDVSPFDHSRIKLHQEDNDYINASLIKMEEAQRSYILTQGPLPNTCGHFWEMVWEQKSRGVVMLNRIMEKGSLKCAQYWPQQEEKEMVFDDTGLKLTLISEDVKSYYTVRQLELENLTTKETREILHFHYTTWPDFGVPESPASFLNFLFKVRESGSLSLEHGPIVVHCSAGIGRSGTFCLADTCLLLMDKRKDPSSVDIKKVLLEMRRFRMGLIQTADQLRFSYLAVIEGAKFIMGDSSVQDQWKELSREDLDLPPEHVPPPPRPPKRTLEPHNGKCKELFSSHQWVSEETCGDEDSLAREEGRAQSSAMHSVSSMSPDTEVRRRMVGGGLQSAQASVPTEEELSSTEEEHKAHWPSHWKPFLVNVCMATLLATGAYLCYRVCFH

Mus musculus [15] = assay: Evaluated in vivo for their ability to decrease plasma glucose levels in diabetic C57BL/KsJ db/db mouse at a dose 50 mg/kg/day, *p indicates <0.05; assay type: functional; procedure, shortened: as §2
[16] = target: T2, Tyrosine-protein phosphatase non-receptor type 1; assay: Inhibition of PTPase activity using recombinant r-PTP1B and IR-triphosphopeptide as substrate; ND is no data.; procedure, shortened: as §4
[17] = target: T3, Tyrosine-protein phosphatase non-receptor type 1 (Mus musculus); assay: Ability to decrease plasma insulin levels in mouse at a dose 100 mg/kg/day; assay type: functional, organism-based; procedure, shortened: as §2
Mus musculus [18] = assay: Evaluated in vivo for their ability to decrease plasma glucose levels in diabetic C57BL/KsJ ob/ob mouse at a dose 50 mg/kg/day.; assay type: functional, organism-based; procedure, shortened: as §2
Mus musculus [19] = assay: Evaluated in vivo for their ability to decrease plasma glucose levels in diabetic C57BL/KsJ db/db mouse at a dose 100 mg/kg/day. *p indicates <0.05; assay type: functional; procedure, shortened: as §1
Mus musculus [20] = assay: Evaluated for their ability to decrease plasma insulin levels in mouse at a dose 50 mg/kg/day. **p indicates <0.01; assay type: functional; procedure, shortened: as §2
Mus musculus [21] = assay: Evaluated in vivo for their ability to decrease plasma glucose levels in diabetic C57BL/KsJ db/db mouse at a dose 100 mg/kg/day; assay type: functional; procedure, shortened: as §2

inhibition [9]: 29%
Structure (SMILES): Cc1c(C)c2c(c(C)c1O)CCC(C)(COc1ccc(CC3SC(=O)NC3=O)cc1)O2 (stereo not drawn) [TROGLITAZONE]
Decrease (Mus musculus [8]): 34%

inhibition [6]: 46%
IC50 [13]: 1.5 µM
Structure (SMILES): C/C(=C\CC1SC(=O)NC1=O)c1cccc(OCc2nc(-c3ccc(OC(F)(F)F)cc3)oc2C)c1 (stereo not drawn)
Decrease (Mus musculus [10]): 18%
Decrease (Mus musculus [11]): 63%
Decrease (Mus musculus [12]): 44%

Decrease [14]: Not significant
inhibition [6]: 55%
IC50 [16]: Not significant
Decrease [17]: Not significant
Structure (SMILES): C/C(=C/C=C/Cn1oc(=O)[nH]c1=O)c1cccc(OCc2nc(-c3ccccc3)oc2C)c1
Decrease (Mus musculus [15]): 19%

The remaining lines, values behind:

Structure (SMILES): C/C(=C\Cn1oc(=O)[nH]c1=O)c1cccc(OCc2nc(-c3ccccc3)oc2C)c1 (stereo in doubt; 49)
Decrease (Mus musculus [1]): 28%
Decrease (Mus musculus [2]): 76%
Decrease (Mus musculus [3]): 39%

Structure (SMILES): CCCC/C(=C\Cn1oc(=O)[nH]c1=O)c1cccc(OCc2cc(Cl)cc(Cl)c2)c1
inhibition [4]: 61%
pIC50 [5]: 5.74
inhibition [6]: 57%
pIC50 [7]: 6.10

Structure (SMILES): Cc1oc(-c2ccc(C(F)(F)F)cc2)nc1COc1cccc(/C=C/C(C)n2oc(=O)[nH]c2=O)c1 (stereo not drawn)
Decrease (Mus musculus [18]): inactive
inhibition [6]: 49%
Decrease (Mus musculus [19]): 41%
Decrease (Mus musculus [20]): 83%

Structure (SMILES): Cc1oc(-c2ccc(OC(F)(F)F)cc2)nc1COc1cccc(C(C)CCn2oc(=O)[nH]c2=O)c1 (stereo not drawn)
Decrease (Mus musculus [21]): 41%
Decrease [14]: Not significant
inhibition [6]: 47%
IC50 [16]: Not significant
Decrease [17]: Not significant
